A selection: hits, their analogues and other compounds. The true share with any hit is near 1.4%.
T cell modulator: T cell immune modulators affecting CD8 T cell-vesicle binding. 330,000 compounds, 0.068% hits. 2C CD8+ T cell-vesicle binding, flow cytometry; stronger effect = lower value. response (vesicle binding), % at 7 µM;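 active = response, share of CD8 T cells binding vesicles, and their 90th percentile fluorescence all below set limits, cut at about 80% in these data, passing the limit was not always enough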;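 also: values below 100% mean blocked vesicle binding to the CD8+ T cells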
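incubation = binding step 1.5 h, 37 °C, antibody labelling 20 min, ice | test system = 2C mouse CD8+ T cells | read-out basis = percent CD8+ FL2 mean versus row control | controls = Peptide-free naked vesicles (low) and QL9 vesicles with 0.7% DMSO vehicle (high) | detection = flow cytometry of vesicle-bound cells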
Vif imaging: inhibitors of HIV Vif; HEK293T cells, Vif self-association by quenched fluorescence, imaging, 24 h; inhibition, % at 7.49 µM; 340,000 compounds, 0.35% hits; in the data active = inhibition above about 50%, passing the limit was not always enough; inconclusive = no clear call, values can overlap the other calls; inactive = below about 31%
CASP6 VEID inh: inhibitors of human caspase-6 | P55212 | purified caspase-6, Z-VEID-R110 cleavage fluorescence | inhibition, % at 12.5 µM | 350,000 compounds, 0.53% hits;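 active = mean inhibition across replicates at least about 35%, with every replicate also reaching that limit, limit read from the data; inconclusive = only one of the two criteria met; inactive = neither criterion met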
Target sequence (P55212 24-179 limits assumed): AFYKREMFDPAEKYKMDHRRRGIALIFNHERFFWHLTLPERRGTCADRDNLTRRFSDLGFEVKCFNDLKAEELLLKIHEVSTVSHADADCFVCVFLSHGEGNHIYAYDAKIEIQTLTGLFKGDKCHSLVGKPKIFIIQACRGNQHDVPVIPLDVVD
Target sequence (P55212 194-293 limits assumed): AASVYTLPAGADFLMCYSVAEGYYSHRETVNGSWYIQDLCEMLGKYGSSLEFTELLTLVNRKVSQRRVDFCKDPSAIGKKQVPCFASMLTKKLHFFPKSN
Myeloid diff 2: promotes myeloid progenitor differentiation; ER-HoxA9 myeloid progenitors, lysozyme-GFP differentiation, flow cytometry; 360,000 compounds, 1% hits; calls only at 10 µM; AID 624256;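 active = normalized GFP-positive differentiation at or above the plate's own cutoff, the solvent-only control mean plus 3 SD; inconclusive = no clear call, values can overlap the other calls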;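 also: cells exposed to compound for four days before flow analysis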
Each line names hits and unclear results; the compound was inactive in the other large screens.

N#Cc1c(N)nc(N)nc1Nc1ccc(Br)cc1	none
Cc1ccc(Cl)cc1N1CCN(S(=O)(=O)c2c(C(=O)N3CCOCC3)c(C)n(C)c2C)CC1	Myeloid diff 2 active
CC(C)(C)NC(=O)COc1ccc(CNCc2cccnc2)cc1	none
COc1ccccc1CNc1nc(NC(C)C)nc2cc(-c3ccccc3)sc12	Myeloid diff 2 active (no result: T cell modulator)
O=C(COC(=O)/C=C/C(=O)OCC(=O)Nc1ccccc1F)Nc1ccccc1F	Vif imaging 79
COc1ccc(Br)cc1C(=O)Nc1ccc(N2CCCC2)cc1	Vif imaging 143.2
Cc1cc(C(=O)N/N=C/c2c(C)nn(-c3ccccc3)c2Cl)n[nH]1	Vif imaging 71.0
O=C(/C=C/c1ccco1)N1CCN(S(=O)(=O)c2ccccc2)CC1	CASP6 VEID inh 48
C[C@@H]1CN([C@@H](C)CO)C(=O)c2cc(NC(=O)Nc3ccccc3)ccc2O[C@@H](C)CCCCO[C@H]1CN(C)S(=O)(=O)c1ccc(F)cc1	none (no result: T cell modulator, Vif imaging, Myeloid diff 2)
COc1ccc(OC)c(S(=O)(=O)NCC(c2cccs2)N2CCc3ccccc3C2)c1 (configuration not stated)	CASP6 VEID inh 72.0
O=C(O)/C(=C/c1ccco1)NC(=O)c1ccccc1	CASP6 VEID inh 37
O=C(Nc1nc2c(s1)CN(Cc1ccccc1)CC2)C1CCCC1	none
O=C(NCc1ccc(OC(F)(F)F)cc1)c1cccc2c1C(=O)c1ccc(N3CCCC3)cc1S2(=O)=O	Myeloid diff 2 active
CC(C)NC(=O)Nc1ccc2c(c1)CC(=O)N([C@@H](C)CO)C[C@@H](C)[C@H](CN(C)C(=O)NC(C)C)O2	none (no result: T cell modulator, Vif imaging, Myeloid diff 2)
COc1cc(N)c2ncccc2c1OC	none (no result: T cell modulator)
Cc1ccc(S(=O)(=O)Nc2c(O)ccc3ccccc23)cc1	T cell modulator 33 (no result: CASP6 VEID inh)
Cc1ncc(C(=O)O)c(C(=O)O)c1N	Vif imaging 61.9 (no result: CASP6 VEID inh)
Cc1ccc(S(=O)(=O)N2CCN(C(=O)/C=C/c3ccco3)CC2)cc1	none
O=C1NC(=S)NC1=Cc1ccco1	CASP6 VEID inh 44 (no result: T cell modulator)
COc1ccc(-c2[nH]ncc2CN2CCN(C(=O)c3cccs3)CC2)c(F)c1	Myeloid diff 2 active
CCOC(=O)C1CCN(C(=O)CN2C(=O)c3ccccc3S2(=O)=O)CC1	T cell modulator 0.0
COc1ccc(NC(=O)NC2CCCCCCC2)cc1	T cell modulator 69.1
CCCNc1c(F)c(F)c2c(C)c3ccccc3nc2c1F	Myeloid diff 2 active (no result: Vif imaging, CASP6 VEID inh)
CC1=NN(c2ccc(S(=O)(=O)O)cc2Cl)C(=O)C1	CASP6 VEID inh 47.0
CN1C(=O)c2cc(NC(=O)c3cccs3)ccc2OC[C@H]2O[C@H](CC(=O)NCC(F)(F)F)CC[C@@H]21	none (no result: T cell modulator, Vif imaging, Myeloid diff 2)
COc1ccc(C2=CC(=O)C[C@H](c3ccc(OC)cc3)C2)cc1	none
CC1CCC(NC(=O)CN2C(=O)c3ccccc3S2(=O)=O)CC1 (configuration not stated)	Vif imaging 58.7
CCc1ccc(-n2cccc2/C=C2/C(=N)N3C(=NC2=O)SN=C3S(C)(=O)=O)cc1	none (no result: CASP6 VEID inh)
O=C1CCCC(O)=C1N=Nc1ccc(C(=O)O)cc1	CASP6 VEID inh 37.8
COc1ccc2oc(C(=O)N(C)Cc3ccc4c(c3)OCCO4)c(C)c2c1	none
Cc1ccc(-c2ccc3c(c2)O[C@H](CN(C)Cc2ccncc2)[C@H](C)CN([C@H](C)CO)S3(=O)=O)cc1	none (no result: T cell modulator, Vif imaging, Myeloid diff 2)
Cc1ccc(-n2c([O-])nc(-[n+]3ccccc3)c2C=O)cc1	Vif imaging 51 (no result: CASP6 VEID inh)
O=C(CCCN1C(=O)/C(=C\c2ccco2)SC1=S)Nc1ccc2ccccc2c1	none
CCOCCCNC(=O)C1CCN(S(=O)(=O)c2ccc3nc4c(c(C(=O)O)c3c2)CCCCC4)CC1	none
COc1ccc(CNC(=O)C2CCN(S(=O)(=O)c3ccc4nc5c(c(C(=O)O)c4c3)CCCC5)CC2)cc1	CASP6 VEID inh 54 (no result: T cell modulator)
CC(=O)c1ccc(NC(=O)[C@@H]2CCCN2C(=O)OC(C)(C)C)cc1	CASP6 VEID inh 56
CC(=O)N1CC2(C1)[C@H](c1ccc(-c3cccc(F)c3)cc1)[C@@H](CO)N2CC1CCOCC1	none (no result: T cell modulator, Vif imaging, Myeloid diff 2)
O=C(COC(=O)c1ccc([N+](=O)[O-])o1)NCCc1ccccc1	none
CCn1c(SCC(=O)Nc2ccc3c(c2)OCO3)nc2c(c1=O)SC(C)C2 (configuration not stated)	Myeloid diff 2 active (no result: Vif imaging)
COc1ccc2oc(C(=O)N3CCN(c4ncccn4)CC3)c(C)c2c1	CASP6 VEID inh 36
O=C(CSc1nc2ccccc2c(=O)[nH]1)Nc1ccc(C(=O)O)cc1	CASP6 VEID inh 37.5
COc1cc(C=c2c3ccccc3n3c2cc(-c2ccccc2)[n+]3C)cc(OC)c1OC	CASP6 VEID inh 96 (no result: T cell modulator)
CCOCCn1ccc2c(OCC(=O)Nc3cc(OC)ccc3OC)cccc2c1=O	Myeloid diff 2 inconclusive
COc1cc2c(cc1OC)C1=CC(=O)C(=O)N1C(C)(C)C2	Myeloid diff 2 active (no result: CASP6 VEID inh)
Cc1ccc(-n2cccc2/C=C2/C(=N)N3C(=NC2=O)SN=C3S(C)(=O)=O)cc1	none (no result: CASP6 VEID inh)
CCS(=O)(=O)Nc1ccc2c(c1)C(=O)N(C)[C@H]1CC[C@H](CC(=O)NC)O[C@@H]1CO2	none (no result: T cell modulator, Vif imaging, Myeloid diff 2)
COc1ccccc1CNC(=O)C[C@@H]1C[C@H]2c3cc(NS(=O)(=O)c4ccc(F)cc4)ccc3O[C@H]2[C@@H](CO)O1	none (no result: T cell modulator, Vif imaging, Myeloid diff 2)
C=CCC[C@H](CCCCC)OC(=O)/C=C/[C@H](O)[C@@H](O)C[C@H](O)CC=C	none (no result: T cell modulator, Vif imaging)
C[C@@H]1CN([C@H](C)CO)S(=O)(=O)c2ccc(-c3cccc(C#N)c3)cc2O[C@@H]1CN(C)C(=O)C1CC1	none (no result: T cell modulator, Vif imaging, Myeloid diff 2)
Cc1ccccc1N(C(=O)Cn1nnc(-c2ccc(F)cc2)n1)C(C(=O)NC(C)(C)C)c1ccncc1 (configuration not stated)	none
CC(=O)Nc1ccc(S(=O)(=O)N2c3ccccc3C(C)=CC2(C)C)cc1	Vif imaging 81 (no result: Myeloid diff 2)
O=S(=O)(c1ccccc1)N1CC2(C1)[C@@H](c1ccccc1)[C@H](CO)N2CC1CC1	none (no result: T cell modulator, Vif imaging, Myeloid diff 2)
COc1ccc(-c2cnc3c(-c4ccc(F)cc4)cnn3c2N)cc1	none
OCC1CCCC(n2cnc3c(=S)nc[nH]c32)O1 (configuration not stated)	Myeloid diff 2 active
Cc1nn(-c2ccccc2)c(Cl)c1/C=N/NC(=O)c1ccn[nH]1	none
Cc1cc(C(=O)N/N=C/c2cccs2)n[nH]1	none
O=C1NC(=O)/C(=C/c2ccco2)N1	none
COc1cc2c(cc1OC)CN(C(=O)[C@@H]1[C@H]3C(=O)O[C@H](c4ccccc4)[C@H](c4ccccc4)N3[C@H](c3ccc(OCCO)cc3)[C@@]13C(=O)Nc1ccc(C#CC4(O)CCCCCC4)cc13)CC2	none (no result: T cell modulator, Vif imaging, Myeloid diff 2)
CC(=O)Nc1sc2c(c1C#N)CC(C)(C)NC2(C)C	Myeloid diff 2 active (no result: CASP6 VEID inh)
COc1ccc(NC(=O)[C@@H]2CCCN2C(=O)[C@@H]2Cc3ccccc3CN2C(=O)OC(C)(C)C)cc1	Myeloid diff 2 inconclusive
CCS(=O)(=O)N[C@H]1CC[C@H](CC(=O)Nc2ccc(-c3ccccc3)cc2)O[C@@H]1CO	none (no result: T cell modulator, Vif imaging, Myeloid diff 2)

Screening data: PubChem, several laboratories
